Measurements from ChEMBL document CHEMBL1212784, “Structure-microbicidal activity relationship of synthetic fragments derived from the antibacterial alpha-helix of human lactoferrin” (2010).
Converted amounts (≈) assume the structure as drawn. Positions of bridges follow the written chain, without caps; N, C: chain ends. Non-standard residues stand in square brackets, D forms with d. Residues, ends and D or L forms follow the SMILES beside them. Nle = CCCC[C@H](N)C(=O)O; Orn = NCCC[C@H](N)C(=O)O

What was measured:
[1] = Antimicrobial activity against Escherichia coli O6 K5 incubated in diluted brain heart infusion medium; type: functional
Outline: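 Microplate assay in diluted BHI (1/100 of 3.4%, pH 6.7 to 6.9), log-phase cells at ~2 × 10^5 cells/ml, twofold peptide dilutions, 2 h at 37°C in humid chamber; drops plated on blood agar, CFU counted; MMC99 = minimum concentration giving ≥99% killing of inoculum; duplicates.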

Staphylococcus aureus [2] = experiment: Antimicrobial activity against methicillin resistant Staphylococcus aureus MRS3525 incubated in diluted brain heart infusion medium; type: functional
Outline: (§1)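 Log-phase cells (BHI overnight at 37°C with shaking, subcultured 2 h, washed) at about 2 × 10^5 cells/ml final, exposed to twofold peptide dilutions in duplicate or triplicate. Medium: BHIdil (1/100 of 3.4% BHI, pH 6.7–6.9) or 1% Bactopeptone (pH 7.0). 2 h at 37°C, humid. 5-μl drops plated on blood agar overnight for CFU. MMC99 is the lowest concentration giving ≥99% kill.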

Candida albicans [3] = experiment: Antimicrobial activity against […] Candida albicans ATCC […] incubated in diluted brain heart infusion medium; type: functional; conditions: ATCC 6454; outline: as §1
Staphylococcus aureus [4] = experiment: Antimicrobial activity against methicillin resistant Staphylococcus aureus MRS3525 incubated in bactopeptone; type: functional; outline: as §1
[5] = Antimicrobial activity against Escherichia coli O6 K5 incubation in bactopeptone; type: functional
Outline: (§2)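 Microplate killing assay in 1% Bactopeptone (pH 7.0). Log-phase organisms (BHI overnight, 2 h subculture, 37°C, washed), final ~2 × 10^5 cells/ml, with twofold peptide dilutions, 37°C humid chamber 2 h (or 20 h where stated). 5 μl drops plated on blood agar overnight; MMC99 = lowest concentration giving ≥99% inoculum reduction; duplicates.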

Candida albicans [6] = experiment: Antimicrobial activity against Candida albicans ATCC […] incubation in bactopeptone; type: functional; conditions: ATCC 64549; outline: as §2
Enterococcus faecalis = experiment: Antimicrobial activity against Enterococcus faecalis ATCC 19433 using in brain heart infusion medium(dil) after 2 hrs at 25 ug/ml; type: functional
Outline: (§3)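 Single-concentration screen: log-phase organisms (~2 × 10^5 cells/ml) incubated 2 h at 37°C in diluted BHI (1/100 of 3.4%, pH 6.7 to 6.9) with 25 μg/ml peptide (10 μg/ml for E. coli O6 and C. albicans); viable counts on blood agar; scored as ≥99% killed or not; duplicates.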

[7] = test system: Staphylococcus epidermidis; experiment: Antimicrobial activity against Staphylococcus epidermidis CCUG 18000A using in brain heart infusion medium(dil) after 2 hrs at 25 ug/ml; type: functional; outline: as §3
Staphylococcus aureus [8] = experiment: Antimicrobial activity against Staphylococcus aureus 1800 (CCUG 1800) using in brain heart infusion medium(dil) after 2 hrs at 25 ug/ml; type: functional; outline: as §3
Klebsiella pneumoniae = experiment: Antimicrobial activity against Klebsiella pneumoniae CCUG 9997 using in brain heart infusion medium(dil) after 2 hrs at 25 ug/ml; type: functional; outline: as §3
Pseudomonas aeruginosa = experiment: Antimicrobial activity against Pseudomonas aeruginosa CCUG 551 using in brain heart infusion medium(dil) after 2 hrs at 25 ug/ml; type: functional; outline: as §3
Escherichia coli [9] = experiment: Antimicrobial activity against Escherichia coli O14 using in brain heart infusion medium(dil) after 2 hrs at 25 ug/ml; type: functional; outline: as §3
Escherichia coli [10] = experiment: Antimicrobial activity against Escherichia coli O6 using in brain heart infusion medium(dil) after 2 hrs at 10 ug/ml; type: functional; outline: as §3
Candida albicans [11] = experiment: Antimicrobial activity against Candida albicans ATCC […] using in brain heart infusion medium(dil) after 2 hrs at 10 ug/ml; type: functional, ATCC 64549; outline: as §3
Staphylococcus aureus [12] = experiment: Antimicrobial activity against Staphylococcus aureus 1800 (CCUG 1800) incubation in bactopeptone; type: functional; outline: as §2

| MIC99 [5] | MIC99 (Candida albicans [6]) | MIC99 (Staphylococcus aureus [12]) | Molecule | MIC99 [1] | MIC99 (Staphylococcus aureus [2]) | MIC99 (Candida albicans [3]) | MIC99 (Staphylococcus aureus [4]) | further results |
| --- | --- | --- | --- | --- | --- | --- | --- | --- |
| 25 µg/mL | 25 µg/mL | 25 µg/mL | H-CFQWKRNMRKVR-OH | – | – | – | – | – |
| 12 µg/mL (≈ 3.92 µM) | 50 µg/mL (≈ 16.3 µM) | 25 µg/mL (≈ 8.17 µM) | CC[C@H](C)[C@H](NC(=O)[C@@H]1CSSC[C@H](NC(=O)[C@H](CCCCN)NC(=O)[C@@H](NC(=O)[C@H](C)NC(=O)[C@H](CCC(=O)O)NC(C)=O)[C@@H](C)O)C(=O)N[C@@H](Cc2ccccc2)C(=O)N[C@@H](CCC(N)=O)C(=O)N[C@@H](Cc2c[nH]c3ccccc23)C(=O)N[C@@H](CCCCN)C(=O)N[C@@H](CCCNC(=N)N)C(=O)N[C@@H](CC(N)=O)C(=O)N[C@@H](CCSC)C(=O)N[C@@H](CCCNC(=N)N)C(=O)N[C@@H](CCCCN)C(=O)N[C@@H](C(C)C)C(=O)N[C@@H](CCCNC(=N)N)C(=O)NCC(=O)N2CCC[C@H]2C(=O)N2CCC[C@H]2C(=O)N[C@@H](C(C)C)C(=O)N[C@@H](CO)C(=O)N1)C(=O)N[C@@H](CCCCN)C(=O)N[C@@H](CCCNC(=N)N)C(N)=O (Ac-EATKCFQWKRNMRKVRGPPVSCIKR-NH2; disulfide 5-22) | – | – | – | – | – |
| 25 µg/mL (≈ 15.3 µM) | 25 µg/mL (≈ 15.3 µM) | 50 µg/mL (≈ 30.5 µM) | CSCC[C@H](NC(=O)[C@H](CC(N)=O)NC(=O)[C@H](CCCNC(=N)N)NC(=O)[C@H](CCCN)NC(=O)[C@H](Cc1c[nH]c2ccccc12)NC(=O)[C@H](CCC(N)=O)NC(=O)[C@H](Cc1ccccc1)NC(=O)[C@@H](N)CS)C(=O)N[C@@H](CCCNC(=N)N)C(=O)N[C@@H](CCCCN)C(=O)N[C@H](C(=O)N[C@@H](CCCNC(=N)N)C(=O)O)C(C)C (H-CFQW[Orn]RNMRKVR-OH) | – | – | – | – | – |
| 50 µg/mL | 25 µg/mL | 25 µg/mL | H-CFAWKRNMRKVR-OH | – | – | – | – | – |

The remaining lines, values behind:

| Molecule | MIC99 [5] | MIC99 (Candida albicans [6]) | MIC99 (Staphylococcus aureus [12]) | MIC99 [1] | MIC99 (Staphylococcus aureus [2]) | MIC99 (Candida albicans [3]) | MIC99 (Staphylococcus aureus [4]) | further results |
| --- | --- | --- | --- | --- | --- | --- | --- | --- |
| H-CFQWQRNMAKVR-OH | > 100 µg/mL | > 100 µg/mL | – | 25 µg/mL | 7 µg/mL | 25 µg/mL | > 100 µg/mL | – |
| H-CFAWQRNMRKVR-OH | 50 µg/mL | 25 µg/mL | – | 6 µg/mL | 3.5 µg/mL | 6 µg/mL | 100 µg/mL | – |
| H-ATKCFQWQRNMRKVR-OH | – | – | – | – | – | – | – | Activity (Enterococcus faecalis): >=99%; Activity [7]: >=99%; Activity (Staphylococcus aureus [8]): >=99%; Activity (Klebsiella pneumoniae): >=99%; Activity (Pseudomonas aeruginosa): >=99%; Activity (Escherichia coli [9]): >=99%; Activity (Escherichia coli [10]): >=99%; Activity (Candida albicans [11]): >=99% |
| H-CFQWQRNMRAVR-OH | 100 µg/mL | > 100 µg/mL | – | 12 µg/mL | 3.5 µg/mL | 25 µg/mL | > 100 µg/mL | – |
| CCCC[C@H](NC(=O)[C@H](CCCNC(=N)N)NC(=O)[C@H](CCC(N)=O)NC(=O)[C@H](Cc1c[nH]c2ccccc12)NC(=O)[C@H](CCC(N)=O)NC(=O)[C@H](Cc1ccccc1)NC(=O)[C@@H](N)CS)C(=O)N[C@@H](CCSC)C(=O)N[C@@H](CCCNC(=N)N)C(=O)N[C@@H](CCCCN)C(=O)N[C@H](C(=O)N[C@@H](CCCNC(=N)N)C(=O)O)C(C)C (H-CFQWQR[Nle]MRKVR-OH) | 50 µg/mL (≈ 30.3 µM) | 50 µg/mL (≈ 30.3 µM) | 50 µg/mL (≈ 30.3 µM) | – | – | – | – | – |
| H-FQWQRNMRKVR-OH | – | – | – | – | – | – | – | Activity (Enterococcus faecalis): <99%; Activity [7]: <99%; Activity (Staphylococcus aureus [8]): >=99%; Activity (Klebsiella pneumoniae): >=99%; Activity (Pseudomonas aeruginosa): <99%; Activity (Escherichia coli [9]): <99%; Activity (Escherichia coli [10]): <99%; Activity (Candida albicans [11]): <99% |
| H-AFQWQRNMRKVR-OH | > 100 µg/mL | > 100 µg/mL | – | > 25 µg/mL | 14 µg/mL | 12 µg/mL | > 100 µg/mL | – |
| H-CFQWQRAMRKVR-OH | 25 µg/mL | 25 µg/mL | – | 6 µg/mL | 3.5 µg/mL | 6 µg/mL | 50 µg/mL | – |
| CC[C@H](C)[C@H](NC(=O)[C@@H]1CSSC[C@H](NC(=O)[C@H](CCCCN)NC(=O)[C@@H](NC(=O)[C@H](C)NC(=O)[C@H](CCC(=O)O)NC(C)=O)[C@@H](C)O)C(=O)N[C@@H](Cc2ccccc2)C(=O)N[C@@H](C)C(=O)N[C@@H](Cc2c[nH]c3ccccc23)C(=O)N[C@@H](CCC(N)=O)C(=O)N[C@@H](CCCNC(=N)N)C(=O)N[C@@H](CC(N)=O)C(=O)N[C@@H](CCSC)C(=O)N[C@@H](CCCNC(=N)N)C(=O)N[C@@H](CCCCN)C(=O)N[C@@H](C(C)C)C(=O)N[C@@H](CCCNC(=N)N)C(=O)NCC(=O)N2CCC[C@H]2C(=O)N2CCC[C@H]2C(=O)N[C@@H](C(C)C)C(=O)N[C@@H](CO)C(=O)N1)C(=O)N[C@@H](CCCCN)C(=O)N[C@@H](CCCNC(=N)N)C(N)=O (Ac-EATKCFAWQRNMRKVRGPPVSCIKR-NH2; disulfide 5-22) | > 100 µg/mL | > 200 µg/mL | 100 µg/mL (≈ 33.3 µM) | – | – | – | – | – |
| CC[C@H](C)[C@H](NC(=O)[C@@H]1CSSC[C@H](NC(=O)[C@H](CCCCN)NC(=O)[C@@H](NC(=O)[C@H](C)NC(=O)[C@H](CCC(=O)O)NC(C)=O)[C@@H](C)O)C(=O)N[C@@H](Cc2ccccc2)C(=O)N[C@@H](CCC(N)=O)C(=O)N[C@@H](Cc2c[nH]c3ccccc23)C(=O)N[C@@H](CCC(N)=O)C(=O)N[C@@H](CCCNC(=N)N)C(=O)N[C@@H](C)C(=O)N[C@@H](CCSC)C(=O)N[C@@H](CCCNC(=N)N)C(=O)N[C@@H](CCCCN)C(=O)N[C@@H](C(C)C)C(=O)N[C@@H](CCCNC(=N)N)C(=O)NCC(=O)N2CCC[C@H]2C(=O)N2CCC[C@H]2C(=O)N[C@@H](C(C)C)C(=O)N[C@@H](CO)C(=O)N1)C(=O)N[C@@H](CCCCN)C(=O)N[C@@H](CCCNC(=N)N)C(N)=O (Ac-EATKCFQWQRAMRKVRGPPVSCIKR-NH2; disulfide 5-22) | 100 µg/mL (≈ 33.2 µM) | 37 µg/mL (≈ 12.3 µM) | 50 µg/mL (≈ 16.6 µM) | – | – | – | – | – |
